Experimental data taken from ChEMBL document CHEMBL3120107, “Cytotoxic cardiac glycosides and coumarins from Antiaris toxicaria” (2014).
Values after ≈ are worked out from the molar mass of the structure shown.

Experiments:
1A9 = test: Cytotoxicity against human 1A9 cells assessed as growth inhibition after 72 hrs by SRB assay; assay type: functional; settings: for EC50: Homo sapiens, 1A9, 72 h, read-out: ED50 (the source's name)
In short: (§1)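 Sulforhodamine B assay run by NCI-validated procedure. Cells grown at 37 °C under humidified 5% CO2 in RPMI-1640 with 25 mM HEPES, […] (w/v) sodium bicarbonate, 10% (v/v) FBS and 100 μg/mL kanamycin. Compounds came from DMSO stocks, with final DMSO ≤ 1% (v/v). Continuous exposure for 72 h. ED50 (μg/mL, 50% cell-number reduction) interpolated from dose-response data. Triplicate tests. Doxorubicin served as positive control.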

A549 = test: Cytotoxicity against human A549 cells assessed as growth inhibition after 72 hrs by SRB assay; assay type: functional; settings: for EC50: Homo sapiens, A549, 72 h, read-out: ED50 (the source's name); in short: as §1
[1] = Cytotoxicity against human KBVIN cells assessed as growth inhibition after 72 hrs by SRB assay; assay type: functional; settings: for EC50: Homo sapiens, KBVIN, 72 h, read-out: ED50 (the source's name); in short: as §1
MCF7 = test: Cytotoxicity against human MCF7 cells assessed as growth inhibition after 72 hrs by SRB assay; assay type: functional; settings: for EC50: Homo sapiens, MCF7, 72 h, read-out: ED50 (the source's name); in short: as §1
[2] = Cytotoxicity against human […] cells assessed as growth inhibition after 72 hrs by SRB assay; assay type: functional; settings: for EC50: Homo sapiens, HCT9, 72 h, read-out: ED50 (the source's name); in short: as §1
KB = test: Cytotoxicity against human KB cells assessed as growth inhibition after 72 hrs by SRB assay; assay type: functional; settings: for EC50: Homo sapiens, KB, 72 h, read-out: ED50 (the source's name); in short: as §1
[3] = Cytotoxicity against human U87MG cells assessed as growth inhibition after 72 hrs by SRB assay; assay type: functional, U-87MG ATCC; settings: for EC50: Homo sapiens, U-87 MG, 72 h, read-out: ED50 (the source's name); in short: as §1
SK-MEL-2 = test: Cytotoxicity against human SK-MEL-2 cells assessed as growth inhibition after 72 hrs by SRB assay; assay type: functional; settings: for EC50: Homo sapiens, SK-MEL-2, 72 h, read-out: ED50 (the source's name); in short: as §1
PC-3 = test: Cytotoxicity against human PC3 cells assessed as growth inhibition after 72 hrs by SRB assay; assay type: functional; settings: for EC50: Homo sapiens, PC-3, 72 h, read-out: ED50 (the source's name); in short: as §1
CAKI-1 = test: Cytotoxicity against human CAKI-1 cells assessed as growth inhibition after 72 hrs by SRB assay; assay type: functional; settings: for EC50: Homo sapiens, CAKI-1, 72 h, read-out: ED50 (the source's name); in short: as §1

SMILES	EC50 (1A9)	EC50 (A549)	EC50 [1]	EC50 (MCF7)	EC50 [2]	EC50 (KB)	EC50 [3]	EC50 (SK-MEL-2)	EC50 (PC-3)	EC50 (CAKI-1)	ED50 (1A9)	ED50 (A549)	ED50 [1]	ED50 (MCF7)	ED50 [2]	ED50 (KB)	ED50 [3]	ED50 (SK-MEL-2)	ED50 (PC-3)	ED50 (CAKI-1)
C[C@H]1O[C@H](O[C@H]2CC[C@]3(C=O)[C@H]4C[C@@H](O)[C@]5(C)[C@@H](C6=CC(=O)OC6)CC[C@]5(O)[C@@H]4CC[C@]3(O)C2)[C@H](O)[C@H](O)[C@H]1O	0.058 µg/mL (≈ 0.102 µM)	0.059 µg/mL (≈ 0.104 µM)	0.15 µg/mL (≈ 0.265 µM)	0.1 µg/mL (≈ 0.176 µM)	0.15 µg/mL (≈ 0.265 µM)	0.14 µg/mL (≈ 0.247 µM)	0.017 µg/mL (≈ 0.03 µM)	0.13 µg/mL (≈ 0.229 µM)	0.0044 µg/mL (≈ 0.00777 µM)	0.072 µg/mL (≈ 0.127 µM)	–	–	–	–	–	–	–	–	–	–
C[C@@H]1O[C@H](O[C@H]2CC[C@]3(C=O)[C@H]4C[C@@H](O)[C@]5(C)[C@@H](C6=CC(=O)OC6)CC[C@]5(O)[C@@H]4CC[C@]3(O)C2)[C@H](O)[C@H](O)[C@H]1O	0.014 µg/mL (≈ 0.0247 µM)	0.013 µg/mL (≈ 0.0229 µM)	0.061 µg/mL (≈ 0.108 µM)	0.018 µg/mL (≈ 0.0318 µM)	0.066 µg/mL (≈ 0.116 µM)	0.067 µg/mL (≈ 0.118 µM)	0.071 µg/mL (≈ 0.125 µM)	0.065 µg/mL (≈ 0.115 µM)	0.05 µg/mL (≈ 0.0882 µM)	0.015 µg/mL (≈ 0.0265 µM)	–	–	–	–	–	–	–	–	–	–
CC1(C)Oc2ccc3ccc(=O)oc3c2[C@@H](O[C@@H]2O[C@H](CO)[C@@H](O)[C@H](O)[C@H]2O)[C@@H]1O	–	1.2 µg/mL (≈ 2.83 µM)	4.1 µg/mL (≈ 9.66 µM)	3.1 µg/mL (≈ 7.3 µM)	–	5.8 µg/mL (≈ 13.7 µM)	7.4 µg/mL (≈ 17.4 µM)	–	–	–	–	–	–	–	–	–	–	–	–	–
C[C@H]1O[C@@H](O[C@H]2CC[C@]3(C=O)[C@H]4CC[C@]5(C)[C@@H](C6=CC(=O)OC6)CC[C@]5(O)[C@@H]4CC[C@]3(O)C2)[C@H](O)[C@H](O)[C@H]1O[C@@H]1O[C@H](CO)[C@@H](O)[C@H](O)[C@H]1O	0.53 µg/mL (≈ 0.744 µM)	0.12 µg/mL (≈ 0.168 µM)	1.7 µg/mL (≈ 2.39 µM)	0.58 µg/mL (≈ 0.814 µM)	0.94 µg/mL (≈ 1.32 µM)	1.5 µg/mL (≈ 2.1 µM)	1.9 µg/mL (≈ 2.67 µM)	0.16 µg/mL (≈ 0.224 µM)	0.6 µg/mL (≈ 0.842 µM)	0.51 µg/mL (≈ 0.716 µM)	–	–	–	–	–	–	–	–	–	–
C[C@]12CC[C@H]3[C@@H](CC[C@@H]4C[C@@H](O)CC[C@@]43CO)[C@@]1(O)CC[C@@H]2C1=CC(=O)OC1	12 µg/mL (≈ 30.7 µM)	0.05 µg/mL (≈ 0.128 µM)	0.5 µg/mL (≈ 1.28 µM)	0.21 µg/mL (≈ 0.538 µM)	0.46 µg/mL (≈ 1.18 µM)	0.45 µg/mL (≈ 1.15 µM)	0.5 µg/mL (≈ 1.28 µM)	0.7 µg/mL (≈ 1.79 µM)	0.15 µg/mL (≈ 0.384 µM)	0.11 µg/mL (≈ 0.282 µM)	–	–	–	–	–	–	–	–	–	–
CO[C@H]1[C@@H](O[C@H]2CC[C@]3(C=O)[C@H]4CC[C@]5(C)[C@@H](C6=CC(=O)OC6)CC[C@]5(O)[C@@H]4CC[C@]3(O)C2)O[C@H](C)[C@@H](O)[C@H]1O (stereo in doubt; 21) [STROPHATHOJAVOSIDE]	–	–	–	–	–	–	–	–	–	–	0.013 µg/mL (≈ 0.023 µM)	0.016 µg/mL (≈ 0.0283 µM)	0.051 µg/mL (≈ 0.0903 µM)	0.042 µg/mL (≈ 0.0744 µM)	0.067 µg/mL (≈ 0.119 µM)	0.066 µg/mL (≈ 0.117 µM)	0.078 µg/mL (≈ 0.138 µM)	0.064 µg/mL (≈ 0.113 µM)	0.052 µg/mL (≈ 0.0921 µM)	0.014 µg/mL (≈ 0.0248 µM)
CO[C@H]1[C@@H](O[C@H]2CC[C@]3(C=O)[C@H]4CC[C@]5(C)[C@@H](C6=CC(=O)OC6)CC[C@]5(O)[C@@H]4CC[C@]3(O)C2)O[C@H](C)[C@@H](O)[C@H]1O (stereo in doubt; 23) [STROPHATHOJAVOSIDE]	0.013 µg/mL (≈ 0.023 µM)	0.015 µg/mL (≈ 0.0266 µM)	0.05 µg/mL (≈ 0.0885 µM)	0.024 µg/mL (≈ 0.0425 µM)	0.085 µg/mL (≈ 0.151 µM)	0.081 µg/mL (≈ 0.143 µM)	0.043 µg/mL (≈ 0.0762 µM)	0.063 µg/mL (≈ 0.112 µM)	0.063 µg/mL (≈ 0.112 µM)	0.014 µg/mL (≈ 0.0248 µM)	–	–	–	–	–	–	–	–	–	–
C[C@H]1O[C@H](O[C@H]2CC[C@]3(C=O)[C@H]4C[C@@H](O)[C@]5(C)[C@@H](C6=CC(=O)OC6)CC[C@]5(O)[C@@H]4CC[C@]3(O)C2)[C@H](O)[C@H](O)[C@@H]1O [ANTIALLOSIDE]	0.062 µg/mL (≈ 0.109 µM)	0.046 µg/mL (≈ 0.0812 µM)	0.075 µg/mL (≈ 0.132 µM)	0.12 µg/mL (≈ 0.212 µM)	0.11 µg/mL (≈ 0.194 µM)	0.065 µg/mL (≈ 0.115 µM)	0.15 µg/mL (≈ 0.265 µM)	0.12 µg/mL (≈ 0.212 µM)	0.085 µg/mL (≈ 0.15 µM)	0.068 µg/mL (≈ 0.12 µM)	–	–	–	–	–	–	–	–	–	–
C[C@]12[C@H](O)C[C@H]3[C@@H](CC[C@]4(O)CCCC[C@]34C=O)[C@@]1(O)CC[C@@H]2C1=CC(=O)OC1 [ANTIARIGENIN]	0.12 µg/mL (≈ 0.297 µM)	0.59 µg/mL (≈ 1.46 µM)	5.1 µg/mL (≈ 12.6 µM)	1.3 µg/mL (≈ 3.21 µM)	4.5 µg/mL (≈ 11.1 µM)	5.3 µg/mL (≈ 13.1 µM)	4.6 µg/mL (≈ 11.4 µM)	0.41 µg/mL (≈ 1.01 µM)	1.2 µg/mL (≈ 2.97 µM)	1.3 µg/mL (≈ 3.21 µM)	–	–	–	–	–	–	–	–	–	–
C[C@H]1O[C@@H](O[C@H]2CC[C@]3(C)[C@H]4CC[C@]5(C)[C@@H](C6=CC(=O)OC6)CC[C@]5(O)[C@@H]4CC[C@]3(O)C2)[C@H](O)[C@H](O)[C@H]1O [ANTIAROSIDE A]	0.02 µg/mL (≈ 0.0373 µM)	0.044 µg/mL (≈ 0.082 µM)	0.068 µg/mL (≈ 0.127 µM)	0.063 µg/mL (≈ 0.117 µM)	0.09 µg/mL (≈ 0.168 µM)	0.0097 µg/mL (≈ 0.0181 µM)	0.15 µg/mL (≈ 0.28 µM)	0.073 µg/mL (≈ 0.136 µM)	0.078 µg/mL (≈ 0.145 µM)	0.018 µg/mL (≈ 0.0335 µM)	–	–	–	–	–	–	–	–	–	–
C[C@@H]1O[C@H](O[C@@H]2CC[C@]3(C=O)[C@H]4CC[C@]5(C)[C@@H](C6=CC(=O)OC6)CC[C@]5(O)[C@@H]4CC[C@]3(O)C2)[C@H](O)[C@H](O)[C@H]1O [ANTIAROSIDE C]	0.39 µg/mL (≈ 0.708 µM)	0.48 µg/mL (≈ 0.872 µM)	1.6 µg/mL (≈ 2.91 µM)	1.4 µg/mL (≈ 2.54 µM)	1.5 µg/mL (≈ 2.72 µM)	1.5 µg/mL (≈ 2.72 µM)	1.7 µg/mL (≈ 3.09 µM)	0.26 µg/mL (≈ 0.472 µM)	0.42 µg/mL (≈ 0.763 µM)	0.32 µg/mL (≈ 0.581 µM)	–	–	–	–	–	–	–	–	–	–
C[C@@H]1O[C@@H](O[C@@H]2CC[C@@]3(CO)[C@H](CC[C@@H]4[C@@H]3CC[C@]3(C)[C@@H](C5=CC(=O)OC5)CC[C@]43O)C2)[C@H](O)[C@H](O)[C@H]1O[C@@H]1O[C@H](CO)[C@@H](O)[C@H](O)[C@H]1O [ANTIAROSIDE D]	0.74 µg/mL (≈ 1.06 µM)	0.38 µg/mL (≈ 0.544 µM)	1.9 µg/mL (≈ 2.72 µM)	1 µg/mL (≈ 1.43 µM)	1.9 µg/mL (≈ 2.72 µM)	1.7 µg/mL (≈ 2.43 µM)	4.2 µg/mL (≈ 6.01 µM)	0.31 µg/mL (≈ 0.444 µM)	0.53 µg/mL (≈ 0.758 µM)	0.93 µg/mL (≈ 1.33 µM)	–	–	–	–	–	–	–	–	–	–
C[C@@H]1O[C@H](O[C@H]2CC[C@@]3(C(=O)O)[C@H](CC[C@@H]4[C@@H]3CC[C@]3(C)[C@@H](C5=CC(=O)OC5)CC[C@]43O)C2)[C@H](O)[C@H](O)[C@H]1O [ANTIAROSIDE E]	0.13 µg/mL (≈ 0.236 µM)	0.07 µg/mL (≈ 0.127 µM)	0.57 µg/mL (≈ 1.04 µM)	0.42 µg/mL (≈ 0.763 µM)	0.35 µg/mL (≈ 0.636 µM)	0.49 µg/mL (≈ 0.89 µM)	0.73 µg/mL (≈ 1.33 µM)	0.12 µg/mL (≈ 0.218 µM)	0.16 µg/mL (≈ 0.291 µM)	0.13 µg/mL (≈ 0.236 µM)	–	–	–	–	–	–	–	–	–	–
C[C@@H]1O[C@H](O[C@H]2CC[C@]3(C(=O)O)[C@H]4C[C@@H](O)[C@]5(C)[C@@H](C6=CC(=O)OC6)CC[C@]5(O)[C@@H]4CC[C@]3(O)C2)[C@H](O)[C@H](O)[C@H]1O [ANTIAROSIDE G]	–	5.3 µg/mL (≈ 9.1 µM)	–	17.5 µg/mL (≈ 30 µM)	–	–	–	–	–	–	–	–	–	–	–	–	–	–	–	–
C[C@]12CC[C@H](O)C[C@@]1(O)CC[C@@H]1[C@@H]2CC[C@]2(C)[C@@H]([C@]3(O)COC(=O)C3)CC[C@]12O [ANTIAROTOXININ A]	–	4.3 µg/mL (≈ 10.5 µM)	–	15 µg/mL (≈ 36.7 µM)	–	–	–	–	–	–	–	–	–	–	–	–	–	–	–	–
